Most compounds without a hit are left out; they make up all but 2.3% or so of the library.
TRPC4 block = inhibitors of mouse TRPC4 channel; Q9QUQ5; HEK293 TRPC4beta/mu-opioid, DAMGO-evoked Fluo4 calcium flux; active compounds read low; B-score at 10 µM; 300,000 compounds, 0.39% hits;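 active = B-score over 3 SD under the library average, no early fluorescence shift, positive overall ratio signal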
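Material: HEK293 cells with stable TRPC4beta plus mu-opioid receptor expression; probe or stimulus: DAMGO in two steps, submaximal then maximal; technique: Fluo4 calcium fluorescence by kinetic imaging, 5 s 1 Hz baseline; measure: integrated fluorescence ratio relative to baseline, converted to per-well B score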
TRPC4 act = opens the mouse TRPC4 cation channel. Q9QUQ5. HEK293 TRPC4beta/mu-opioid, Fluo4 calcium fluorescence; active compounds read high. B-score at 10 µM. 310,000 compounds, 0.49% hits;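 active = B-score above 5 SD of library B-scores, and initial fluorescence ratio not above library mean plus 5 SD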;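 note: positive B-score marks a calcium rise read as TRPC4 activation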
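Material: TRPC4beta and mu-opioid receptor HEK293 stable cells | Incubation: 45 min room-temperature Fluo4 loading, 110 s read | Detection: Kinetic Fluo4 calcium fluorescence | Measure: Integrated baseline-normalised fluorescence ratio, converted to per-well B score | Benchmarks: Low control buffer alone, high control maximal DAMGO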
FID counter = displaces DNA intercalator in HCV helicase counter-screen | AID 1845 | DNA fluorescent intercalator displacement, fluorescence | 290,000 compounds, 0.17% hits | inhibition, % at 7.9 µM; in the data active = inhibition above about 37%;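 note: 0% = vehicle and 100% = reference compound; higher means more ethidium bromide displaced from hairpin DNA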
TRPC6 activator = activates the mouse TRPC6 cation channel; Q61143; HEK293-TRPC6 membrane potential dye fluorescence; active compounds read high; B-score at 10 µM; 310,000 compounds, 0.13% hits;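 active = B-score of the integrated fluorescence ratio above library mean plus 3 SD, and starting fluorescence ratio within library mean plus 5 SD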;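 note: higher score means more depolarization so channel activation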
TRPC6 inh = blocks the mouse TRPC6 cation channel. Q61143. B-score at 10 µM. 310,000 compounds, 1.1% hits. HEK293-TRPC6, membrane potential dye, ACh-evoked depolarization; active compounds read low;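 active = B-score under library mean minus 3 SD, initial fluorescence not abnormally high, positive integrated signal ratio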;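 note: B-score derived from integrated fluorescence ratio over the kinetic read; more negative B-score means stronger inhibition of depolarization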
TRPC4 potent = TRPC4 (mouse) allosteric potentiation | HEK293 TRPC4beta/mu-opioid, DAMGO EC20, Fluo-4 Ca2+ flux; active compounds read high | 310,000 compounds, 0.42% hits | B-score at 10 µM | Q9QUQ5;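 active = B-score of calcium response area above 5 SD of library B-scores, with initial fluorescence ratio within 5 SD of library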;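 note: B-score of integrated fluorescence ratio over time as area under calcium response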
TRPC4 sel inh 2 = second check of whether TRPC6 inhibitors also affect mouse TRPC4 | shares compounds with TRPC6 inh | HEK293 TRPC4/MOR, membrane potential dye fluorescence; channel activated by saturating DAMGO dose | inhibition, % at 10 µM | 920 compounds, 42% hits | AID 2776;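 active = compounds whose fluorescence signal differed from control wells by over 3 SD, either direction, in both duplicate plates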
TRPC4 spec = selectivity of TRPC6 inhibitors: effect on mouse TRPC4. shares compounds with TRPC6 inh. HEK293 TRPC4/mu-opioid, membrane potential fluorescence. activity change, negative = inhibition, % at 10 µM. 920 compounds, 61% hits. AID 2777;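 active = rise or fall in signal beyond 3 SD of buffer-only wells in both replicate plates, either sign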;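 note: integrated kinetic ratio of fluorescence range over baseline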
HEK293 MPD ctr 2-1 = second counter-screen for TRPC6 inhibitors: parental HEK293 cells; shares compounds with TRPC6 inh; parental HEK293 membrane potential dye fluorescence; maximal acetylcholine challenge after compound addition; signal change vs control, % at 10 µM; 920 compounds, 31% hits;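 active = membrane potential signal moving either way by over 3 SD of the maximum-effect control, in both duplicate plates, meaning non-specific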
HEK293 MPD ctr-1 = parental HEK293 nonspecific activity of TRPC6 inhibitors. AID 2780. shares compounds with TRPC6 inh. parental HEK293 membrane potential dye fluorescence. 920 compounds, 60% hits. membrane potential signal change, % at 10 µM;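 active = membrane potential signal shifting up or down by more than 3 SD of buffer-only wells, on both duplicate plates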
HEK293 MPD ctr-2 = parental HEK293 nonspecific activity of TRPC6 modulators; shares compounds with TRPC6 inh; membrane potential dye fluorescence; membrane potential signal change, % at 10 µM; 2,400 compounds, 51% hits;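 active = membrane potential signal moves up or down beyond 5 SD from buffer-only wells, on both duplicate plates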
HEK293 MPD ctr 2-2 = second counter-screen for TRPC6 modulators: effect in parental HEK293 cells. shares compounds with TRPC6 inh. membrane potential dye fluorescence; after compound, maximal acetylcholine stimulation. inhibition, % at 10 µM. 2,400 compounds, 14% hits;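 active = membrane potential signal drops by more than 5 SD from the mean control signal, in both duplicate plates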;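 note: plate controls were acetylcholine ECmax control wells for no effect and buffer only wells for full effect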
TRPC4 ctr mod = selectivity of TRPC6 modulators against mouse TRPC4; shares compounds with TRPC6 inh; HEK293 TRPC4/mu-opioid, membrane potential fluorescence; percent change from control (negative = decrease, positive = increase), % at 10 µM; 2,400 compounds, 69% hits;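 active = membrane potential signal moved up or down beyond 5 SD of buffer control wells, in both duplicate plates, actives on both sides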;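 note: plate controls were assay buffer wells for no effect and DAMGO maximal-effect wells for full effect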
TRPC4 ctr inh 2 = mouse TRPC4 off-target activity of TRPC6 modulators, second screen. shares compounds with TRPC6 inh. HEK293 TRPC4/mu-opioid, membrane potential dye fluorescence; stimulated with maximal-effect DAMGO. inhibition, % at 10 µM. 2,400 compounds, 55% hits. AID 488928;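 active = drop in membrane potential signal beyond 5 SD of the control wells in both duplicate plates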;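 note: TRPC4 counter screen for TRPC6 hits run under conditions tuned for TRPC6 not TRPC4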
TRPC6 block conf = mouse TRPC6 inhibitor confirmation | shares compounds with TRPC6 inh | HEK293-TRPC6, membrane potential dye, ACh-evoked depolarization | inhibition, % at 10 µM | 3,300 compounds, 43% hits | AID 488960;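 active = fluorescence ratio falls more than 5 SD below the full-stimulation control mean, in both duplicate runs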;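 note: integrated fluorescence ratio of peak minus minimum over baseline after agonist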
TRPC6 act conf = mouse TRPC6 activator confirmation; 2,800 compounds, 11% hits; HEK293-TRPC6 membrane potential dye fluorescence, FDSS; activation, % at 10 µM; shares compounds with TRPC6 inh;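 active = ratio signal rise beyond 5 SD above unstimulated control wells' mean, seen in both duplicate runs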;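 note: plate controls were buffer EC0 wells for no effect and acetylcholine ECmax response for full effect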
Active calls of the source: *; i = inactive; . = no result shown; ! = a repeat was not active.

SMILES	TRPC4 block	TRPC4 act	FID counter	TRPC6 activator	TRPC6 inh	TRPC4 potent	HEK293 MPD ctr-2	HEK293 MPD ctr 2-2	TRPC4 ctr mod	TRPC4 ctr inh 2	TRPC6 block conf	TRPC6 act conf	others
CC(Cc1ccccc1)NC(N)=O (stereo not drawn)	i	i	-4	i	i	i	.	.	.	.	.	.
CCCCC(CC)COCCCN=Cc1c(O)[nH]c(=S)[nH]c1=O (stereo not drawn)	i	i	-20	i	i	i	.	.	.	.	.	.
CC(C)[N+](C)(CCC(C(N)=O)(c1ccccc1)c1ccccc1)C(C)C	i	i	2	i	-6.6*	i	i	101%*	i	i	88%*	i
Fc1cccc(CN2CCN(c3ccc(Cl)cc3)CC2)c1	i	i	-3	i	-7.1*	i	.	.	.	.	i	i	TRPC4 sel inh 2=i;TRPC4 spec=i;HEK293 MPD ctr 2-1=i;HEK293 MPD ctr-1=i
CC(=O)OCC[N+](C)(C)C	i	125*	3	15*!	-7.9*	i	133%*!	66%*!	44%*	i	70%*	124%*	TRPC4 sel inh 2=i;TRPC4 spec=37%*;HEK293 MPD ctr 2-1=i;HEK293 MPD ctr-1=4.2%*
CCC(C)N1CCN(C(=O)Cc2ccccc2)CC1 (stereo not drawn)	i	i	2	i	-7.1*	i	.	.	.	.	i	i	TRPC4 sel inh 2=i;TRPC4 spec=i;HEK293 MPD ctr 2-1=i;HEK293 MPD ctr-1=i
OC(CC#CCN1CCCCCC1)(c1ccccc1)C1CCCC1 (stereo not drawn)	i	i	9	i	i	i	.	.	.	.	.	.
O=C(Cc1ccc(Br)cc1)N1CCN(Cc2ccccc2)CC1	i	i	-17	i	i	i	.	.	.	.	.	.
CC[N+](CC)(CC)CCCOC(=O)C(O)(c1ccccc1)C1CCCCC1 (stereo not drawn)	i	i	16	i	-12*	i	.	.	.	.	97%*	i	TRPC4 sel inh 2=i;TRPC4 spec=i;HEK293 MPD ctr 2-1=-40%*;HEK293 MPD ctr-1=i
CCC[N+]12CCC(CC1)C(=C(c1ccccc1)c1ccccc1)C2	i	i	3	i	-5.8*	i	i	i	14%*	i	64%*	.
CCC1(CC)C(=O)N(C)C(=O)NC1=NC	i	i	-4	i	i	i	.	.	.	.	.	.
Cc1ccc(CN2C3CCCC2CC(NC(=O)Nc2cccc(F)c2)C3)cc1 (stereo not drawn)	i	53*	24	i	-6.5*	i	i	i	26%*	96%*	49%*	.
CC1CC(OC(=O)c2ccccc2)CC(C)N1C (stereo not drawn)	i	i	6	i	i	i	.	.	.	.	.	.
O=C(Nc1ccccc1)NC1CC2CCC(C1)N2 (stereo not drawn)	i	i	4	i	i	i	.	.	.	.	.	.
CCn1ccnc1CN1CCCC(C(=O)c2ccc(SC)cc2)C1 (stereo not drawn)	i	i	7	i	-5*	i	i	i	15%*	i	54%*	.
CSc1ccccc1C(=O)C1CCCN(Cc2ccn[nH]2)C1 (stereo not drawn)	i	i	0	i	i	i	.	.	.	.	.	.
CCCCOc1ccc(CCN)cc1Cl	i	i	21	i	-6.4*	14*	82%*	i	i	52%*	60%*	.
O=C1C2CCCN2C(c2ccc(Cl)c(Cl)c2)N1c1ccccn1 (stereo not drawn)	i	i	-2	i	i	i	.	.	.	.	.	.
COc1ccc(Cc2c(O)[nH]c(=O)[nH]c2=O)c(OC)c1	i	i	0	16*	i	i	i	i	i	i	i	i
CC(C(=O)Nc1ccc(Br)cc1C(=O)c1ccccc1)N1CCOCC1 (stereo not drawn)	i	i	-29	i	i	i	.	.	.	.	.	.
C[C@H]1OC[C@@H](C[N+](C)(C)C)O1	i	88*	-2	i	-6.7*	i	.	.	.	.	70%*	.	TRPC4 sel inh 2=i;TRPC4 spec=34%*;HEK293 MPD ctr 2-1=i;HEK293 MPD ctr-1=4.8%*
OC(Cc1ccccc1)(c1ccccc1)C1CN2CCC1CC2 (stereo not drawn)	i	i	-5	i	-5.4*	i	152%*	i	33%*	i	52%*	.
CN1CCN(C(=O)COc2ccc(S(=O)(=O)NC3CCCCC3)cc2Cl)CC1	i	i	5	i	i	i	.	.	.	.	.	.
CCCn1cc(CN2CCCC(C(=O)c3cccc(OC)c3)C2)c(C)n1 (stereo not drawn)	i	i	16	i	i	i	.	.	.	.	.	.
O=C(COc1ccccc1)Nc1ccc(Cl)cc1C(=O)c1ccccc1	i	i	-2	i	i	i	.	.	.	.	.	.

Source: PubChem BioAssay (several laboratories)
